Laboratory results: ChEMBL document CHEMBL1157235, “Lupane and oleanane triterpenoids from the cones of Liquidamber styraciflua” (2006)
Calls of active or inactive are those of the source. No cut-off for these calls is given here.

Assays:
P388 [1] = assay: Cytotoxicity against mouse P388 cells after 72 hrs by MTT assay; format: functional; conditions: P388, 72 h, read-out: ED50 (the source's name)
Method in brief: (§1)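 Cells were grown in RPMI-1640 with 10% FBS at 37 °C under humidified 5% CO2 and seeded at 1 × 10^4 cells/well with compounds for 72 h. MTT (5 mg/mL stock) was then added for 4 h at 37 °C. Formazan was solubilized with acidic SDS (0.02 N HCl in 20% SDS), and absorbance was read at 570 nm against a 620 nm reference.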

A549 [2] = assay: Cytotoxicity against human A549 cells after 72 hrs by MTT assay; format: functional; conditions: A549, 72 h, read-out: ED50 (the source's name); method in brief: as §1
P388 [3] = assay: Cytotoxicity against mouse P388 cells at 40 uM after 72 hrs by MTT assay; format: functional, cell-based
A549 [4] = assay: Cytotoxicity against human A549 cells at 40 uM after 72 hrs by MTT assay; format: functional, cell-based

| Compound | EC50 (P388 [1]) [µM] | EC50 (A549 [2]) [µM] | Activity (P388 [3]) | Activity (A549 [4]) |
| --- | --- | --- | --- | --- |
| CC1(C)CC[C@]2(C(=O)O)CC[C@]3(C)C(=CC[C@@H]4[C@]56CC[C@@](O)(OC5)C(C)(C)[C@@H]6CC[C@]43C)[C@@H]2C1 [LANTANOLIC ACID] | 24 | 26.5 |  |  |
| CC(=O)[C@@H]1CC[C@]2(C(=O)O)CC[C@]3(C)[C@H](CC[C@@H]4[C@@]5(C)CCC(=O)C(C)(C)[C@@H]5[C@H](O)C[C@]43C)[C@@H]12 |  |  | inactive | inactive |
| C=C(C)[C@@H]1CC[C@]2(C(=O)O)CC[C@]3(C)[C@@H](CC[C@@H]4[C@@]5(C)CCC(=O)C(C)(C)[C@@H]5[C@H](O)C[C@]43C)[C@@H]12 | 32.7 | ≥ 40 |  |  |
| COc1cc([C@@H]2c3cc4c(cc3[C@@H](O[C@@H]3O[C@@H]5CO[C@@H](C)O[C@H]5[C@H](O)[C@H]3O)[C@H]3COC(=O)[C@H]23)OCO4)cc(OC)c1O [ETOPOSIDE] |  | 3.76 |  |  |
| CC(=O)OC[C@]12CC[C@@H](O)C(C)(C)C1CC[C@]1(C)[C@@H]2CC=C2[C@@H]3CC(C)(C)CC[C@]3(C(=O)O)CC[C@]21C (stereo not given in full) | 28.2 | 13.3 |  |  |
| C=C(CO)[C@@H]1CC[C@]2(C(=O)O)CC[C@]3(C)[C@H](CC[C@@H]4[C@@]5(C)CCC(=O)C(C)(C)[C@@H]5[C@H](O)C[C@]43C)[C@@H]12 |  |  | inactive | inactive |
| CC1(C)CC[C@]2(C(=O)O)CC[C@]3(C)C(=CC[C@@H]4[C@@]5(C)CCC(=O)C(C)(C)[C@@H]5[C@H](O)C[C@]43C)[C@@H]2C1 | 18.5 | 33.5 |  |  |
| C=C(C)[C@@H]1CC[C@]2(C(=O)O)CC[C@]3(C)[C@H](CC[C@@H]4[C@]56CC[C@@](O)(OC5)C(C)(C)[C@@H]6CC[C@]43C)[C@@H]12 | 22.3 | 29.9 |  |  |
